Folding enthalpy and Tm data for 30 sequences are collected here from the array DNA melting data of Ke et al. (doi:10.1101/2024.01.08.574731).

Series [1] is described as follows: folding enthalpy; higher = less favourable; fluorescence melt of hairpins on a sequencing array, two-state fit. Conditions: sodium 0.088 M. In outline:
(§1)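 Bootstrapped two-state fits yielded melting temperature and folding enthalpy for library hairpins. Cy3 fluorescence, with annealed Cy3 and quencher oligos, was imaged on a sequenced MiSeq flow cell in 50 mM Na-HEPES pH 8.0, 25 mM NaCl in 2.5 °C steps up to 60 °C, and normalised to pre-quench Cy3 and to control constructs. Four replicates were combined by inverse variance, and fitted temperatures were raised by 9.35 °C to match UV melts.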

A short description of series [2]: melting temperature; fluorescence melt of hairpins on a sequencing array, two-state fit, raised by 9.35 °C to match UV melts. Particulars: sodium 0.088 M. The gist of the method:
as §1

For GGCTGTGGAAACACAACC ((.((((....)))).)), the folding enthalpy in series [1] is -31.5 kcal/mol. Besides, the Tm in series [2] came to 44.4 °C.

Take GAGTGGGGAAACCCATTC ((.((((....)))).)): the folding enthalpy in series [1] was -27.2 kcal/mol. Moreover, the Tm in series [2] worked out at 42.5 °C.

As for GCCCGAGGAAACCCGGGC (((((.(....).))))), the folding enthalpy in series [1] is -40.6 kcal/mol. Also, the Tm in series [2] turned out to be 60.6 °C.

With GTGCACGAAAGTGTCCAC ((((((....)))..))), in series [1], the folding enthalpy was -10.8 kcal/mol. In series [2], the Tm came out at 34.8 °C.

With GATCTCAAGAGAGATC ((((((....)))))), the folding enthalpy in series [1] is -32.5 kcal/mol. In series [2], the Tm came to 49.4 °C.

In the case of GGTCTGGGAAACCGGACC ((((.((....)).)))), in series [1], the folding enthalpy was -46.1 kcal/mol. In series [2], the Tm worked out at 58.6 °C.

For the sequence GATCTCCCTTGAGATC ((((((....)))))), the folding enthalpy in series [1] was -39.4 kcal/mol. Besides, the Tm in series [2] came to 52.6 °C.

GGGAGCGAAAGCTTCCCC ((((((....)))..))): in series [1], the folding enthalpy was -12.9 kcal/mol. The Tm in series [2] turned out to be 61 °C.

With GCATTTGGAAACAGATGC ((((.((....)).)))), the folding enthalpy in series [1] was -33.4 kcal/mol. In series [2], the Tm was 44 °C.

GATCAAGACATTGATC ((((((....)))))): in series [1], the folding enthalpy is -38.8 kcal/mol. The Tm in series [2] was determined as 50.1 °C.

As to GATCCGCAAGCGGATC ((((((....)))))), the folding enthalpy in series [1] is -39 kcal/mol. Moreover, the Tm in series [2] stood at 68 °C.

Turning to CGCTCGGAAACGACGCG ((((((....))).))), the folding enthalpy in series [1] was -34.6 kcal/mol. In addition, in series [2], the Tm was determined as 51.1 °C.

On to GGGATCGGAAACGGTCTC (.((.((....)).)).), for which, in series [1], the folding enthalpy was -22.1 kcal/mol. For the same sequence, the Tm in series [2] was found to be 39.6 °C.

Take GGCCGGCGAAAGCCAGCC (((.(((....))).))): the folding enthalpy in series [1] was -22.4 kcal/mol. Further, the Tm in series [2] worked out at 68.1 °C.

For GATCCTCAGGAGGATC ((((((....)))))), the folding enthalpy in series [1] is -30.9 kcal/mol. Further, the Tm in series [2] came out at 55.2 °C.

With GATCCCCTTTGGGATC ((((((....)))))), the folding enthalpy in series [1] is -33.9 kcal/mol. Further, the Tm in series [2] stood at 61 °C.

GGCTTGGGAAACCGAGCC ((((.((....)).)))): the folding enthalpy in series [1] is -54.1 kcal/mol. Also, the Tm in series [2] stood at 58.5 °C.

On to GAAGCAGGAAACTGCTTC (((((((....))))))), for which the folding enthalpy in series [1] is -39.9 kcal/mol. For the same sequence, in series [2], the Tm amounted to 62.2 °C.

Regarding GGTGCCGAAAGGCGGACC ((((((....)))..))), the folding enthalpy in series [1] was -13.9 kcal/mol. In series [2], the Tm turned out to be 45.7 °C.

Turning to GTACGCGAAAGCGGATAC ((((((....)))..))), the folding enthalpy in series [1] is -10.3 kcal/mol. The Tm in series [2] amounted to 37.1 °C.

For the sequence GACGACGAAAGTCGGTC ((((((....))).))), in series [1], the folding enthalpy is -12.2 kcal/mol. For the same sequence, the Tm in series [2] amounted to 60.3 °C.

As to GGCAGAGAAATCTGCC ((((((....)))))), the folding enthalpy in series [1] is -32.8 kcal/mol. Further, the Tm in series [2] turned out to be 63.5 °C.

Regarding GCTTGGGCGAAAGCCAGC (((..(((....)))))), the folding enthalpy in series [1] was -12.9 kcal/mol. For the same sequence, the Tm in series [2] came out at 48.6 °C.

In the case of GTACTACGAAAGTATTAC (((.(((....))).))), the folding enthalpy in series [1] is -23.5 kcal/mol. In addition, the Tm in series [2] was 32.8 °C.

GGGATAGAAATATCCC ((((((....)))))): the folding enthalpy in series [1] was -30.3 kcal/mol. Besides, the Tm in series [2] worked out at 51.1 °C.

GGGAACTCGAAAGAGCCC (((..(((....)))))): in series [1], the folding enthalpy is -20.3 kcal/mol. In addition, the Tm in series [2] came to 37.8 °C.

In the case of GAGCTTGGAAACAAGTTC ((.((((....)))).)), in series [1], the folding enthalpy is -25.9 kcal/mol. In addition, in series [2], the Tm came out at 44.1 °C.

As to GATCGTGCCACGATC ((((((...)))))), the folding enthalpy in series [1] was -35.8 kcal/mol. In addition, in series [2], the Tm came out at 57.8 °C.

For GAGTTGCCGAAAGGCCTC (((..(((....)))))), in series [1], the folding enthalpy was -9.97 kcal/mol. In addition, the Tm in series [2] was 34.9 °C.

Take GATCACCATCGTGATC ((((((....)))))): the folding enthalpy in series [1] was -31.8 kcal/mol. Also, in series [2], the Tm was 54.5 °C.
